Common to all, as to format: functional
The subject of assay [1] is Aspergillus fumigatus. Description: Antifungal activity against Aspergillus fumigatus assessed as detectable inhibition of growth after 96 hrs. The method in brief: (§1)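 Spore germination/growth inhibition was read in microtiter plates with compounds up to 100 µg/mL. Plates were incubated in darkness at 27-28 °C: D. sorokiniana 48 h, F. culmorum 72 h, A. fumigatus 96 h. Visual scores ran from 3 (full inhibition, like sterile medium) through 1 (detectable) to 0 (like untreated spore suspension). Triplicates, repeated once.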

For assay [2], the system named is Fusarium culmorum. Description: Antifungal activity against Fusarium culmorum assessed as total inhibition of cell growth/spore germination after 72 hrs. The method in brief: as §1
The subject of assay [3] is Drechslera. Description: Antifungal activity against Drechslera sorokiniana assessed as detectable inhibition of growth after 48 hrs. The essentials:
as §1

The test system of assay [4] is Candida albicans. Description: Antifungal activity against Candida albicans assessed as detectable inhibition of growth after 24 hrs. The essentials: (§2)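 Microtiter-plate cell growth inhibition, compounds tested up to 100 µg/mL, incubated at 37 °C for 24 h. Total inhibition was taken as full inhibition of growth. Tests run in triplicate and repeated once.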
The subject of assay [5] is Staphylococcus aureus. Nature of the assay: Antibacterial activity against Staphylococcus aureus assessed as total inhibition of cell growth/spore germination after 24 hrs. The essentials:
as §2

The test system of assay [6] is Pseudomonas savastanoi pv. savastanoi. Description: Antibacterial activity against Pseudomonas savastanoi pv. savastanoi CCM 3580 assessed as detectable inhibition of growth after 24 hrs. Conditions: CCM 3580, 24 h. The essentials: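 Microtiter-plate bioassay of cell growth inhibition; compounds tested up to 100 µg/mL; plates incubated in darkness at 27-28 °C for 24 h; growth scored visually on a 0-3 scale (3 full inhibition like sterile-medium control, 1 detectable inhibition, 0 like untreated cell suspension); value is lowest concentration giving detectable inhibition; triplicate, repeated once.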

Assay [7] concerns Staphylococcus aureus. Description: Antibacterial activity against Staphylococcus aureus assessed as detectable inhibition of growth after 24 hrs. The essentials: as §2
Assay [8] concerns Candida albicans. Nature of the assay: Antifungal activity against Candida albicans assessed as total inhibition of cell growth/spore germination after 24 hrs. The method in brief:
as §2

Assay [9] concerns Drechslera. Nature of the assay: Antifungal activity against Drechslera sorokiniana assessed as total inhibition of cell growth/spore germination after 48 hrs. The essentials:
as §1

Assay [10] has as its system Aspergillus fumigatus. Description: Antifungal activity against Aspergillus fumigatus assessed as total inhibition of cell growth/spore germination after 96 hrs. The method in brief:
as §1

In assay [11] the test system is Fusarium culmorum. Nature of the assay: Antifungal activity against Fusarium culmorum assessed as detectable inhibition of growth after 72 hrs. The essentials:
as §1

Molecules are shown by their SMILES. Values after ≈ are worked out from the molar mass of the structure shown.

Regarding `CCCCc1c(O)cc(CCC)cc1O`, the MIC turned out to be 50 µg/mL (≈ 240 µM) in the assay with Aspergillus fumigatus [1]; 50 µg/mL (≈ 240 µM) with Fusarium culmorum [2]; 50 µg/mL (≈ 240 µM) with Drechslera [3]; 50 µg/mL (≈ 240 µM) in the assay on Candida albicans [4]; 5 µg/mL (≈ 24 µM) with Staphylococcus aureus [5].

For `CCCCCCc1c(O)cc(CCCCC)cc1O` [RESORSTATIN], the MIC turned out to be 50 µg/mL (≈ 189 µM) in the assay with Aspergillus fumigatus [1]; 50 µg/mL (≈ 189 µM) with Fusarium culmorum [2]; 50 µg/mL (≈ 189 µM) in the assay on Drechslera [3]; 50 µg/mL (≈ 189 µM) in the assay on Candida albicans [4]; 50 µg/mL (≈ 189 µM) in assay [6]; 6 µg/mL (≈ 22.7 µM) with Staphylococcus aureus [7]. Besides, the MIC in the assay with Staphylococcus aureus [5] came out at 7 µg/mL (≈ 26.5 µM).

In the case of `CCCCCCC1=C(O)C(=O)C(CCCCC)=CC1=O`, the minimum inhibitory concentration (MIC) with Staphylococcus aureus [5] and with Candida albicans [8] was 100 µg/mL (≈ 359 µM) in each case.

`CN[C@@H]1[C@H](O[C@H]2[C@H](O[C@H]3[C@H](O)[C@@H](O)[C@H](N=C(N)N)[C@@H](O)[C@@H]3N=C(N)N)O[C@@H](C)[C@]2(O)C=O)O[C@@H](CO)[C@H](O)[C@H]1O` [STREPTOMYCIN]: the MIC in the assay with Staphylococcus aureus [5] came out at 10 µg/mL (≈ 17.2 µM).

On to `C=CCOC(Cn1ccnc1)c1ccc(Cl)cc1Cl` (stereo not drawn) [ENILCONAZOLE], for which the figures for the MIC with Fusarium culmorum [2], in the assay with Drechslera [9] and in the assay on Aspergillus fumigatus [10] were 5 µg/mL (≈ 16.8 µM), 0.1 µg/mL (≈ 0.336 µM) and 5 µg/mL (≈ 16.8 µM), respectively.

As to `CCCCCCc1c(O)cc(CCC)cc1O`, the MIC with Aspergillus fumigatus [1] is 10 µg/mL (≈ 42.3 µM); with Fusarium culmorum [2] it was 50 µg/mL (≈ 212 µM); in the assay on Drechslera [3], 50 µg/mL (≈ 212 µM); in the assay with Staphylococcus aureus [7] it was 2 µg/mL (≈ 8.46 µM); with Staphylococcus aureus [5], 3 µg/mL (≈ 12.7 µM); in the assay with Fusarium culmorum [11] it was 10 µg/mL (≈ 42.3 µM). Besides, the MIC with Candida albicans [8] and with Aspergillus fumigatus [10] was 50 µg/mL (≈ 212 µM) in each case.

As to `C[C@@H]1[C@H](O)[C@@H](C)/C=C/C=C/C=C/C=C/C=C/C=C/C=C/[C@H](O[C@@H]2O[C@H](C)[C@@H](O)[C@H](N)[C@@H]2O)C[C@@H]2O[C@](O)(C[C@@H](O)C[C@@H](O)[C@H](O)CC[C@@H](O)C[C@@H](O)CC(=O)O[C@H]1C)C[C@H](O)[C@H]2C(=O)O` [AMPHOTERICIN B], the MIC in the assay with Fusarium culmorum [2] is 40 µg/mL (≈ 43.3 µM); in the assay on Drechslera [9], 4 µg/mL (≈ 4.33 µM); with Candida albicans [8] it was 40 µg/mL (≈ 43.3 µM); with Aspergillus fumigatus [10], 40 µg/mL (≈ 43.3 µM).

As to `CCCCCCc1c(O)cc(C)cc1O`, the MIC in the assay with Aspergillus fumigatus [1] was found to be 10 µg/mL (≈ 48 µM); with Fusarium culmorum [2] it was 50 µg/mL (≈ 240 µM); in the assay with Drechslera [9], 50 µg/mL (≈ 240 µM); in the assay on Candida albicans [4] it was 50 µg/mL (≈ 240 µM); with Staphylococcus aureus [7] it was 1 µg/mL (≈ 4.8 µM); in the assay on Staphylococcus aureus [5], 2 µg/mL (≈ 9.6 µM). The MIC in the assay with Fusarium culmorum [11] was 10 µg/mL (≈ 48 µM); in the assay with Aspergillus fumigatus [10], 50 µg/mL (≈ 240 µM).

What is called MIC is the smallest concentration in the dilution series that meets the test's criterion for growth inhibition.

Source of the values: ChEMBL document CHEMBL1157327, “Antimicrobial dialkylresorcinols from Pseudomonas sp. Ki19” (2006).
